# Test results reported in ChEMBL document CHEMBL4033783, “Adventures in Scaffold Morphing: Discovery of Fused Ring Heterocyclic Checkpoint Kinase 1 (CHK1) Inhibitors” (J Med Chem, 2018).
# How the values were obtained:
# [1] = biological target: T1, Serine/threonine-protein kinase Chk1 (Homo sapiens, UniProt O14757); experiment: Inhibition of CHK1 (unknown origin)
# T1 sequence (O14757 whole entry): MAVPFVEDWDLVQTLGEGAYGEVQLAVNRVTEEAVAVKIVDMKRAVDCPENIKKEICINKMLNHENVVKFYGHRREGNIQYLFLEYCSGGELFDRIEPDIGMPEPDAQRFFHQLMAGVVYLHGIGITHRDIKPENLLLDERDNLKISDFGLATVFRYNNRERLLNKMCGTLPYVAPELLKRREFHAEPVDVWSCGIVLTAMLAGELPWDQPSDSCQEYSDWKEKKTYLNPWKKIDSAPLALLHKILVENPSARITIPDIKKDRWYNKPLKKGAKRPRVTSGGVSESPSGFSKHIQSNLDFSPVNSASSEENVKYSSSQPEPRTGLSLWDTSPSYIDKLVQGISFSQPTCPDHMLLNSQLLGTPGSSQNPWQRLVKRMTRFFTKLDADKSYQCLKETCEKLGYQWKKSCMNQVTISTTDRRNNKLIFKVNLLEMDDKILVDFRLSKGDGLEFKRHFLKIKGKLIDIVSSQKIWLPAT
# [2] = biological target: Voltage-gated inwardly rectifying potassium channel KCNH2 (Homo sapiens, UniProt Q12809)
# NCI-H460 = experiment: Antiproliferative activity against human H460 cells harboring dominant negative p53 construct; format: functional; conditions: for GI50: Homo sapiens, NCI-H460
# In short: (§1)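 Proliferation-inhibition concentration-response in the tumour cell lines, run as part of a gemcitabine potentiation assay, with the compound tested as a single agent without gemcitabine. Single-agent GI50 and GI25 were derived from the response curves. Values are the mean of two duplicated runs.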
# SW-620 = experiment: Antiproliferative activity against human SW620 cells; format: functional; conditions: for GI50: Homo sapiens, SW-620; in short: as §1
# MDA-MB-231 = experiment: Antiproliferative activity against human MDA-MB-231 cells; format: functional; conditions: for GI50: Homo sapiens, MDA-MB-231; in short: as §1
# [3] = Intrinsic clearance in Sprague-Dawley rat liver microsomes at […] after 2 mins in presence of NADPH by HPLC analysis; format: ADME, Microsome
# Liver = experiment: Intrinsic clearance in human liver microsomes; format: ADME, microsome
# [4] = Aqueous solubility of the compound in pH 7.4 phosphate buffer by LC-UV analysis; format: physicochemical
# [5] = Clearance in iv dosed rat plasma; format: ADME, organism-based
# [6] = Half life in iv dosed rat plasma; format: ADME, organism-based
# [7] = biological target: T2, Serine/threonine-protein kinase Chk1 (Homo sapiens) (UniProt O14757)
# T2 sequence (whole entry): T1 sequence (O14757 whole entry)
# [8] = Volume of distribution at steady state in iv dosed mouse plasma; format: ADME, organism-based; conditions: read-out: Vdss
# [9] = biological target: T2, Serine/threonine-protein kinase Chk1 (Homo sapiens); remark: listed apart in the source
# [10] = Clearance in iv dosed mouse plasma; format: ADME, organism-based
# [11] = Half life in iv dosed mouse plasma; format: ADME, organism-based
# [12] = Volume of distribution at steady state in iv dosed rat plasma; format: ADME, organism-based; conditions: read-out: Vdss
# [13] = biological target: T2, Serine/threonine-protein kinase Chk1 (Homo sapiens); remark: listed apart in the source
# [14] = Half life in iv dosed dog plasma; format: ADME, organism-based, Canis lupus familiaris
# [15] = Clearance in iv dosed dog plasma; format: ADME, organism-based, Canis lupus familiaris
# [16] = Volume of distribution at steady state in iv dosed dog plasma; format: ADME, organism-based, Canis lupus familiaris; conditions: read-out: Vdss
# HCT-116 = experiment: Abrogation of topotecan-induced G2 phase arrest in human HCT116 cells xenografted in mouse hollow fiber model assessed as ratio of cell levels at G2 phase to G1 phase at 10 mg/kg, iv after 30 hrs relative to control; format: functional
# Chain of Voltage-gated inwardly rectifying potassium channel KCNH2 (Q12809 whole entry): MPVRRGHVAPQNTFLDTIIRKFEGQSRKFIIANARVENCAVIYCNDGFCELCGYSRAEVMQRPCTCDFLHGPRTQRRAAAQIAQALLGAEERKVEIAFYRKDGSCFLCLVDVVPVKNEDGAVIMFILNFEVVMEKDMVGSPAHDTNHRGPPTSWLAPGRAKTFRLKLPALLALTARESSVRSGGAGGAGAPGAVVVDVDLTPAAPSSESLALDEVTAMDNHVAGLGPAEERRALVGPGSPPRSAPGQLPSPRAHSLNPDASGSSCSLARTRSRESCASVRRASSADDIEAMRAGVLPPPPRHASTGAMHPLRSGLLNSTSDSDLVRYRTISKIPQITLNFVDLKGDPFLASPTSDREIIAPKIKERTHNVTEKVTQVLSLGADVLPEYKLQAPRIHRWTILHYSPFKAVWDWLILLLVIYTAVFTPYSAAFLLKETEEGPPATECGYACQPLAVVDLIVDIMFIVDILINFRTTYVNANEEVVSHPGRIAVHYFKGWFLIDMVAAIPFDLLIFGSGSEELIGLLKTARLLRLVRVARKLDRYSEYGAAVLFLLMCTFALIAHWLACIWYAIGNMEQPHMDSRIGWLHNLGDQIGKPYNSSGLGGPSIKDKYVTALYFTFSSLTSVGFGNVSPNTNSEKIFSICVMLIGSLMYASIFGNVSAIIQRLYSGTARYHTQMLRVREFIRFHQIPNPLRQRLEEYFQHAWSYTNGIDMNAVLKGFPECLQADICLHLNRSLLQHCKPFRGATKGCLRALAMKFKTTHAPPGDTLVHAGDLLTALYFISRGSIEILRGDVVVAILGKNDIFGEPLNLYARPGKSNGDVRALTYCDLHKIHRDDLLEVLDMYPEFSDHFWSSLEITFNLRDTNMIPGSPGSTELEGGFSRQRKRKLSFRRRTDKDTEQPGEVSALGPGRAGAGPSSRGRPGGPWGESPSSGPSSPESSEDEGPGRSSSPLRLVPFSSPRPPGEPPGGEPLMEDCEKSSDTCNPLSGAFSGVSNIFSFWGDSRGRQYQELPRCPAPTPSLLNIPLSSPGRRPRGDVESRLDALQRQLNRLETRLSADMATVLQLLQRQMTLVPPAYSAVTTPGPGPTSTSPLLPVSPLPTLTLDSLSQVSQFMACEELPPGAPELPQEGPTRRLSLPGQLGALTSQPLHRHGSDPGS
compound,measurement,setting,value
NC(=O)c1cnc(N[C@H]2CNCC[C@@H]2O)c2cc(-c3ccccc3)sc12 (racemic),IC50,[1],10 nM
same,IC50,[2],> 31600 nM
CCN(c1ncc(C(N)=O)c2sc(-c3ccccc3)cc12)[C@H]1CCCNC1,IC50,[1],35 nM
same,IC50,[2],2400 nM
NC(=O)c1cnc(N[C@H]2CCCN[C@@H]2CCO)c2cc(-c3ccccc3)sc12 (racemic),IC50,[1],83 nM
same,IC50,[2],> 31600 nM
Nc1ccn([C@@H]2O[C@H](CO)[C@@H](O)C2(F)F)c(=O)n1 [GEMCITABINE],GI50,NCI-H460,2080 nM
same,GI50,SW-620,840 nM
same,GI50,MDA-MB-231,251 nM
CN(c1ncc(C(N)=O)c2sc(-c3ccccc3)cc12)[C@H]1CCCNC1,intrinsic clearance,[3],37 µL/min/mg
same,IC50,[1],25 nM
same,intrinsic clearance (CLint),Liver,10 µL/min/mg
same,IC50,[2],2700 nM
NC(=O)c1cnc(N[C@H]2CCCNC2)c2cc(-c3ccccc3)oc12,solubility,[4],> 1000 µM
same,IC50,[1],330 nM
NC(=O)c1cnc(O[C@H]2CCCNC2)c2cc(-c3ccccc3)sc12,intrinsic clearance,[3],> 120 µL/min/mg
same,IC50,[1],83 nM
same,intrinsic clearance (CLint),Liver,35 µL/min/mg
NC(=O)c1cnc(N(CCc2ccccc2)[C@H]2CCCNC2)c2cc(-c3ccccc3)sc12,IC50,[1],660 nM
NC(=O)c1cnc(N[C@H]2CCCNC2)c2sc(-c3cccc(F)c3)cc12,IC50,[1],6800 nM
NC(=O)c1cnc(N[C@H]2CCCNC2)c2cc(-c3cnn(Cc4ccccc4)c3)sc12,IC50,[1],14 nM
C[C@@H]1CC[C@H](Nc2ncc(C(N)=O)c3sc(-c4ccccc4)cc23)[C@H](C)N1 (racemic),IC50,[1],12 nM
same,IC50,[2],8400 nM
NC(=O)c1cnc(N[C@H]2CCCNC2)c2cc(-c3cccs3)sc12,intrinsic clearance,[3],36 µL/min/mg
same,solubility,[4],> 1000 µM
same,IC50,[1],15 nM
same,intrinsic clearance (CLint),Liver,9.1 µL/min/mg
same,IC50,[2],> 30000 nM
C[C@H]1NCCC[C@@H]1Nc1ncc(C(N)=O)c2sc(-c3ccccc3)cc12,clearance,[5],105 mL/min/kg
same,half-life,[6],5.1 h
same,PF,[7],11
same,Vd,[8],4.6 L/kg
same,PF,[9],124
same,intrinsic clearance,[3],< 10 µL/min/mg
same,clearance,[10],29 mL/min/kg
same,half-life,[11],3.4 h
same,GI25,SW-620,360 nM
same,GI50,SW-620,725 nM
same,IC50,[1],6 nM
same,Vd,[12],24 L/kg
same,intrinsic clearance (CLint),Liver,< 5 µL/min/mg
same,PF,[13],5
same,half-life,[14],9.4 h
same,clearance,[15],10 mL/min/kg
same,IC50,[2],> 31600 nM
same,Vd,[16],7.1 L/kg
same,GI25,MDA-MB-231,150 nM
same,GI50,MDA-MB-231,306 nM
NC(=O)c1cnc(N[C@H]2CCCNC2)c2cc(-c3cn[nH]c3)sc12,IC50,[1],20 nM
NC(=O)c1ccc(N[C@H]2CCCNC2)c2cc(-c3ccccc3)[nH]c12,intrinsic clearance,[3],120 µL/min/mg
same,solubility,[4],280 µM
same,IC50,[1],31 nM
same,intrinsic clearance (CLint),Liver,21 µL/min/mg
same,IC50,[2],11600 nM
NC(=O)c1ccc(N[C@H]2CCCNC2)c2cc(-c3ccc(F)cc3)[nH]c12,solubility,[4],380 µM
same,IC50,[1],23 nM
same,IC50,[2],6700 nM
NC(=O)c1cnc(N[C@H]2CCCNC2)c2cc(-c3ccccc3)sc12,clearance,[5],295 mL/min/kg
same,half-life,[6],3.1 h
same,PF,[7],12
same,Vd,[8],4 L/kg
same,GI25,NCI-H460,900 nM
same,GI50,NCI-H460,1800 nM
same,Ratio,HCT-116,3.2
same,PF,[9],28
same,intrinsic clearance,[3],32 µL/min/mg
same,clearance,[10],45 mL/min/kg
same,solubility,[4],> 1000 µM
same,half-life,[11],1.5 h
same,GI25,SW-620,490 nM
same,GI50,SW-620,970 nM
same,IC50,[1],7 nM
same,Vd,[12],75 L/kg
same,intrinsic clearance (CLint),Liver,9.2 µL/min/mg
same,PF,[13],5
same,half-life,[14],5.4 h
same,clearance,[15],11 mL/min/kg
same,IC50,[2],19700 nM
same,Vd,[16],3.7 L/kg
same,GI25,MDA-MB-231,270 nM
same,GI50,MDA-MB-231,536 nM
C[C@@H]1NCCC[C@@H]1Nc1ncc(C(N)=O)c2sc(-c3ccccc3)cc12,IC50,[1],69 nM
same,IC50,[2],5900 nM
NC(=O)c1cnc(N[C@H]2CCCNC2)c2cc(-n3ccnc3)sc12,IC50,[1],24 nM
NC(=O)c1ccc(N[C@H]2CCCNC2)c2cc(-c3cccc(F)c3)[nH]c12,IC50,[1],9 nM
same,IC50,[2],7700 nM
NC(=O)c1cnc(N[C@H]2CCCNC2)c2cc(-c3cccc(F)c3)sc12,clearance,[5],196 mL/min/kg
same,half-life,[6],4.4 h
same,PF,[7],11
same,Vd,[8],4.6 L/kg
same,GI25,NCI-H460,1450 nM
same,GI50,NCI-H460,2900 nM
same,PF,[9],38
same,clearance,[10],28 mL/min/kg
same,solubility,[4],334 µM
same,half-life,[11],8.5 h
same,GI25,SW-620,420 nM
same,GI50,SW-620,841 nM
same,IC50,[1],12 nM
same,Vd,[12],54.3 L/kg
same,PF,[13],4
same,half-life,[14],5.1 h
same,clearance,[15],10 mL/min/kg
same,Vd,[16],4.4 L/kg
same,GI25,MDA-MB-231,320 nM
same,GI50,MDA-MB-231,641 nM
Cn1cc(-c2cc3c(N[C@H]4CCCNC4)ncc(C(N)=O)c3s2)cn1,IC50,[1],6 nM
C[C@@H]1CC[C@H](Nc2ncc(C(N)=O)c3sc(-c4ccccc4)cc23)CN1 (racemic),IC50,[1],21 nM
NC(=O)c1ccc(N[C@H]2CCCNC2)c2cc(-c3ccc(Cl)cc3)[nH]c12,solubility,[4],320 µM
same,IC50,[1],15 nM
same,IC50,[2],4100 nM
NC(=O)c1cnc(N(CCO)[C@H]2CCCNC2)c2cc(-c3ccccc3)sc12,IC50,[1],79 nM
same,IC50,[2],> 31600 nM
NC(=O)c1cnc(N[C@H]2CCCNC2)c2cc(-c3ccsc3)sc12,intrinsic clearance,[3],72 µL/min/mg
same,solubility,[4],980 µM
same,IC50,[1],6 nM
same,intrinsic clearance (CLint),Liver,29 µL/min/mg
same,IC50,[2],28000 nM
NC(=O)Nc1sc(-c2ccccc2)cc1C(=O)N[C@H]1CCCNC1,PF,[7],11
same,GI25,NCI-H460,620 nM
same,GI50,NCI-H460,1230 nM
same,PF,[9],67
same,solubility,[4],> 2000 µM
same,GI25,SW-620,420 nM
same,GI50,SW-620,839 nM
same,PF,[13],9
same,IC50,[2],> 31600 nM
same,GI25,MDA-MB-231,300 nM
same,GI50,MDA-MB-231,596 nM
NC(=O)c1cnc(SC2CCCNC2)c2cc(-c3ccccc3)sc12 (racemic),intrinsic clearance,[3],11 µL/min/mg
same,IC50,[1],56 nM
same,intrinsic clearance (CLint),Liver,< 5 µL/min/mg
same,IC50,[2],4900 nM
NC(=O)c1cnc(N[C@H]2CCCNC2)c2sc(-c3ccccc3)cc12,IC50,[1],2600 nM
same,IC50,[2],> 31600 nM
CN1CCC[C@H](Nc2ncc(C(N)=O)c3sc(-c4ccccc4)cc23)C1,IC50,[1],140 nM
